Screening data as filed in PubChem BioAssay.
Compounds with a hit are over-represented: about 3.5% of the library has one in this group of screens.
MrgX1 PAM: positive allosteric modulators of MrgX1, primary screen, HEK293 cells, Fluo-4 calcium flux; FDSS; active compounds read high; B-score at 10 µM; 0.63% of 310,000 active; AID 588675, 2011;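 active = plate-corrected calcium response at least 3 library SD above typical, normal starting fluorescence, not activating the receptor alone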;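 also: compound read alongside a low EC10 to EC30 dose of BAM8-22 agonist; peak minus trough fluorescence over baseline measured at the second addition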
Target sequence (Q96LB2 whole entry, looked up): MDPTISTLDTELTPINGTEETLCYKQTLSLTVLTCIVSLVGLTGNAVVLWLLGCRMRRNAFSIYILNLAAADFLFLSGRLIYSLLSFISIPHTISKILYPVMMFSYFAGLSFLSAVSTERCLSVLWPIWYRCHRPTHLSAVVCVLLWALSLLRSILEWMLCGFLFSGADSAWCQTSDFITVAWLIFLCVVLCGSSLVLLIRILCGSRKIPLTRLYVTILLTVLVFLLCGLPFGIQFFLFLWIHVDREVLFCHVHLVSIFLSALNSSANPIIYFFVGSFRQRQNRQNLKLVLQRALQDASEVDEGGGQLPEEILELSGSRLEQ
MrgX1 ag: agonists of human MrgX1 receptor, primary screen, HEK293 cells, Fluo-4 calcium flux. Fluo-4 calcium fluorescence, agonist mode; active compounds read high. B-score at 10 µM. 0.44% of 310,000 active;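 active = calcium response B-score plate-corrected fluorescence ratio at least 3 library SD, with starting fluorescence B-score inside 5 SD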
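Test system: HEK293 cells stably expressing human MrgX1 receptor; Input: fifteen thousand cells per well; Dosing: compound delivered in addition one of three; Schedule: overnight seeding, then 1 h dark dye loading; Technique: Fluo-4 NW calcium fluorescence; Measure: B-scored fluorescence response ratio; Controls: positive and negative controls per plate.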
MrgX1 antag: antagonists of human MrgX1 receptor, primary screen, HEK293 cells, Fluo-4 calcium flux; Mas-related G-protein coupled receptor member X1 (Homo sapiens), Q96LB2; BAM8-22 antagonism; active compounds read low; B-score at 10 µM; 1.3% of 310,000 active; AID 588676, 2011;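 active = calcium-response B-score plate-corrected more than 3 library SD below zero, starting fluorescence within 5 deviations, no agonist response on first addition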;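 also: peak minus trough fluorescence over baseline after final BAM8-22 challenge near maximal dose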
RGS4 pot: RGS4 potentiators or activators, primary screen, cell-based, HEK293 M3R inducible RGS4, calcium flux; carbachol calcium flux Fluo4; active compounds read low; B-score at 10 µM; 0.92% of 310,000 active;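 active = B-score of the integrated calcium signal more than 4 SD below the library mean, with starting fluorescence not abnormally high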;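 also: negative B-score means reduced calcium response which marks RGS4 activation or potentiation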
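test system = HEK293 cells with stable M3R and inducible RGS4 | schedule = recording 10 s baseline at 1 Hz, 100 s post-agonist | technique = Fluo4-AM (2 µM) calcium-flux fluorescence, kinetic read | measure = Agonist-evoked peak-minus-minimum fluorescence over baseline, integrated ratio, B score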
RGS4 block: RGS4 inhibitors, primary screen, cell-based, HEK293 M3R inducible RGS4, calcium flux; 0.45% of 310,000 active; Fluo-4 calcium flux; active compounds read high; triggered by carbachol at its EC20; Regulator of G-protein signaling 4 (Homo sapiens), P49798; B-score at 10 µM;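 active = B-score, a plate-corrected calcium signal, over three deviations above library mean, with baseline fluorescence within five deviations of library mean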;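 also: RGS4 expression induced by doxycycline in cells with stable M3 receptor; B-score is computed from the integrated fluorescence ratio over baseline after carbachol; higher B-score means a larger calcium signal and so more RGS4 inhibition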
Target sequence (P49798 whole entry, looked up): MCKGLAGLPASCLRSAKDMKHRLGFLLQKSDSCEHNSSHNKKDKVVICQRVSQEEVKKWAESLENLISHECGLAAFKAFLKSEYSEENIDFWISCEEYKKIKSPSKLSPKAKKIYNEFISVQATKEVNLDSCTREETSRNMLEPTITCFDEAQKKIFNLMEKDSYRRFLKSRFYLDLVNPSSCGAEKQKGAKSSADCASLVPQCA
MrgX1 ant reconf: MrgX1 receptor antagonists, duplicate retest, confirmation, HEK293 cells, Fluo-4 calcium flux. BAM8-22 calcium flux; active compounds read low. shares compounds with MrgX1 antag. 19% of 2,300 active. remaining BAM8-22 calcium response % of control (active compounds read low), % at 10 µM. AID 602420, 2012;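 active = remaining agonist calcium response no higher than 100% minus 3 SD of agonist-only control wells, with starting fluorescence near control levels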;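 also: agonist BAM8-22 given at a near maximal EC90 to ECmax level; peak minus minimum fluorescence divided by baseline after agonist addition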
HEK293 Ca flux: nonspecific calcium signal in parental HEK293, confirmation, counter-screen for MrgX1 antagonist project, parental HEK293 cells, Fluo-4 calcium flux. shares compounds with MrgX1 antag. Fluo-4 calcium fluorescence, FDSS. fluorescence ratio F(max-min)/F0 at 10 µM. 2% of 4,000 active. AID 624111, 2012;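 active = duplicate-averaged calcium fluorescence ratio at least three times the standard deviation of buffer wells, a nonspecific response in parental cells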
HEK293 Ca counter: calcium response in parental HEK293 cells, primary screen, counter-screen for MrgX1 allosteric activator project, cell-based, Fluo-4 calcium flux, duplicate. AID 624114, 2012. Fluo-4 fluorescence ratio; active compounds read high. 0.4% of 4,000 active. fluorescence ratio F(max-min)/F0 at 10 µM. shares compounds with MrgX1 antag;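 active = calcium fluorescence ratio, averaged over duplicates, at least 3 SD of the buffer-well ratio, meaning a nonspecific response in receptor-free cells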;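 also: untransfected parental HEK293 lacking MrgX1 used as counterscreen for MrgX1 allosteric activators; fluorescence change taken during the second addition on a kinetic imager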
HEK293 Ca cntr2: calcium response in parental HEK293 cells, primary screen, counter-screen for MrgX1 agonist project, cell-based, Fluo-4 calcium flux, duplicate, agonist mode; fluorescence ratio F(max-min)/F0 at 10 µM; shares compounds with MrgX1 antag; 8.7% of 4,000 active; Fluo-4 calcium fluorescence (FDSS); active compounds read high;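 active = calcium fluorescence ratio at least three times the spread of buffer wells, meaning a non-specific response in parental cells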
Active calls of the source: *; i = inactive; / = no result shown.

SMILES	MrgX1 PAM	MrgX1 ag	MrgX1 antag	RGS4 pot	RGS4 block	MrgX1 ant reconf	HEK293 Ca flux	HEK293 Ca counter	HEK293 Ca cntr2
Fc1ccc(OCCOCCN2CCCC2)cc1	i	i	i	i	i	/	/	/	/
COc1ccccc1N1C(=O)CC(N2CCN(c3ccc([N+](=O)[O-])cc3)CC2)C1=O (centres undefined)	i	i	i	i	i	/	/	/	/
Oc1c(/C=N/c2ccccn2)sc2ccccc12	i	i	-6.7*	i	i	69%*	i	i	i
C=CCc1cc(C)ccc1OCCOCCN1CCN(C)CC1	i	i	i	i	i	/	/	/	/
Cc1c(C(=O)Nc2ccc(Cl)cc2)c2ccccn2c1C(=O)c1ccccc1	i	i	i	i	i	/	/	/	/
Clc1ccc2nc(CSCc3ccccc3)cn2c1	i	i	i	i	i	/	/	/	/
Cn1c(SCC(=O)Nc2cccc(F)c2)nc2c(c1=O)SCC2	i	i	-8.8*	i	i	i	i	i	i
Cc1c(NC(=O)C(C)OC(=O)CCc2ccccc2)c(=O)n(-c2ccccc2)n1C (centres undefined)	i	i	i	i	i	/	/	/	/
COC(=O)c1cccc(NC(=O)c2ccc3c(c2)C(=O)N(C(C)(C)C)C3=O)c1	i	i	-4.7*	i	i	i	i	i	i
CN(C)C(CNC(=O)c1ccc(NS(=O)(=O)c2ccc(F)cc2)cc1)c1ccco1 (centres undefined)	i	i	-6.1*	i	i	i	i	i	i
CC(=O)c1cc(CCC(=O)NC2CCCCCC2)oc1C	i	i	i	i	i	/	/	/	/
COC(=O)C1CCN(S(C)(=O)=O)CC1	i	i	-4.6*	i	i	i	i	i	i
O=C(CCCOc1ccc(Cl)cc1Cl)N1CCN(c2ccccn2)CC1	i	i	-5.2*	i	i	i	i	i	i
CCN(C(=O)Cc1c(C(=O)O)n(C)c2ccccc12)c1cc(OC)ccc1OC	i	i	i	i	i	/	/	/	/
CCNc1nc(OCCNC(C)=O)nc(N(C)C)n1	i	i	-4.8*	i	i	i	i	i	i
Cc1sccc1C1C(C#N)=C(N)SC(N)=C1C#N	i	i	i	i	i	/	/	/	/
Cc1cccc(N(C)S(=O)(=O)c2cc3c(cc2C)n(C)c(=O)c(=O)n3C)c1	i	i	-4.7*	i	i	i	i	i	i
Cc1cccc(-n2ncc3c2CCCC3NC(=O)C2CCOCC2)c1C (centres undefined)	i	i	-5.2*	i	i	74%*	i	i	i
CCCOC(=O)C1=C(C)NC2=C(C(=O)C(C(=O)OC)C(C)C2)C1c1ccc(N(CC)CC)cc1 (centres undefined)	i	i	-7.8*	i	i	i	i	i	i
Nc1nnnn1/N=C/C(Br)=C/c1ccccc1	i	i	-5.1*	i	i	i	i	i	i
COc1ccccc1NC(=O)Cn1cc(C(=O)c2ccco2)c2ccccc21	i	i	i	i	i	/	/	/	/
Cc1ccc(CNC(=O)CCc2nnc(Cc3ccc(-c4ccccc4)cc3)o2)o1	i	i	i	i	i	/	/	/	/
CCCCCN1CC(=O)N2[C@@H](Cc3c([nH]c4ccccc34)C2(C)C)C1=O	i	i	i	i	i	/	/	/	/
COc1ccc(-n2ccnc2)cc1	i	i	i	i	i	/	/	/	/
CC1CCCC(NC(=O)CCS(=O)(=O)c2cc3c(cc2Cl)NC(=O)CO3)C1C (centres undefined)	i	i	i	i	i	/	/	/	/
SMILES	MrgX1 PAM	MrgX1 ag	MrgX1 antag	RGS4 pot	RGS4 block	MrgX1 ant reconf	HEK293 Ca flux	HEK293 Ca counter	HEK293 Ca cntr2
Cc1cc(C)n(-c2nnc(C)n2/N=C/c2ccccc2O)n1	i	i	i	i	i	/	/	/	/
Cc1csc2nc(SCC(=O)Nc3ccccc3F)[nH]c(=O)c12	i	i	i	i	i	/	/	/	/
O=C(Nc1ccc(N2C(=O)C3C4C=CC(C4)C3C2=O)cc1)Nc1nncs1 (centres undefined)	i	i	-4.6*	i	i	i	i	i	i
C/C(Cl)=C/Cn1c(N2CCCC2)nc2c1c(=O)[nH]c(=O)n2C	i	i	i	i	i	/	/	/	/
O=C(NCCCN1CCOCC1)C1CCN(S(=O)(=O)c2cccc(Cl)c2Cl)CC1	i	i	i	i	i	/	/	/	/
O=C(Nc1ccc(S(=O)(=O)N2CCCCC2)cc1)C1CCCO1 (centres undefined)	i	i	i	i	i	/	/	/	/
O=c1ccc(Oc2nc(N3CCCCC3)nc(N3CCCCC3)n2)n[nH]1	i	i	-5.5*	i	i	i	i	i	i
Cc1ccc(N=Cc2cc3c(cc2O)OC(N)=C(C#N)C3c2ccccc2)cc1 (centres undefined)	i	i	-9.8*	i	i	80%*	i	i	i
COc1cc(/C=C/c2nc3ccccc3s2)cc(OC)c1O	i	i	-5.7*	i	i	i	i	i	i
CCN1CCCC1CNC1=NCCCCC1 (centres undefined)	i	i	-5.2*	i	i	83%*	i	i	i
C/C(=N/NC(=O)c1ccco1)c1cccnc1	i	i	i	i	i	/	/	/	/
CC(C)OC(=O)CSc1nc(-c2ccc(F)cc2)nc2ccc(F)cc12	i	i	-10*	i	i	i	i	i	i
